This test has as its target T1, Legumain (Homo sapiens) (UniProt Q99538).
T1 sequence (whole entry): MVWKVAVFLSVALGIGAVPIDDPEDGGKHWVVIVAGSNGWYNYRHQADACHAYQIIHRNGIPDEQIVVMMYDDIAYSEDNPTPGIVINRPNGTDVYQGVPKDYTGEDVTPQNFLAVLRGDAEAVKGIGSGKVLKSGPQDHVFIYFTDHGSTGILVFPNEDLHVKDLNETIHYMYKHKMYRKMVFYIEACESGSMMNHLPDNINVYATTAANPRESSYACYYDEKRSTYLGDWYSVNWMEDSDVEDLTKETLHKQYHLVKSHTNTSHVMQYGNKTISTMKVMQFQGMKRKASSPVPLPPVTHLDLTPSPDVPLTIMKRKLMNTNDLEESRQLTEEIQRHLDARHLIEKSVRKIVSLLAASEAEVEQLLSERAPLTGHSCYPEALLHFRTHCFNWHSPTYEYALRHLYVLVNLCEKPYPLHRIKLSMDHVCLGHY
Nature of the test: Inhibition of human AE assessed as ratio of pseudo-first-order inhibition rate constant to inhibitor concentration. The essentials: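 Human AE; inhibitor and substrate incubated at 25 °C in 20 mM citric acid, 60 mM Na2HPO4, 1 mM EDTA, 0.1% CHAPS, pH 5.8 before enzyme addition.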

SMILES strings stand for the structures.

On to `Cc1ccc(C)c(C(=O)OCC(=O)[C@H](CC(N)=O)NC(=O)OCc2ccccc2)c1`, for which the Ratio worked out at 109000 M⁻¹ s⁻¹.

These data come from ChEMBL document CHEMBL1150273, “Aza-peptidyl Michael acceptors. A new class of potent and selective inhibitors of asparaginyl endopeptidases (legumains) from evolutionarily diverse pathogens” (J Med Chem, 2008).
